Experimental data pooled from the literature.
Protocols differ between the studies behind these lines.
Target: Mitogen-activated protein kinase kinase kinase kinase 4 (MAP4K4, Homo sapiens, UniProt O95819)

SMILES | read-out | method | concentration | remaining binding
N[C@H]1CCN(c2nccc(-c3cnn4ncccc34)n2)C1 | binding |  | 1 µM | 100%
C[C@H](c1cccc(C#N)c1)n1cc(Cl)cc(C(N)=O)c1=N | cell-free assay | competition with immobilised ligand | 1 µM | 100%
O=C(Nc1c[nH]nc1C(=O)NC1CCNCC1)c1cc(F)cc(F)c1 | binding | competition with immobilised ligand | 1 µM | 100%
Nc1ncc2c(n1)-c1c([nH]c3ccc(C#CC4CC4)cc13)CCCC2 | binding | competition with immobilised ligand | 1 µM | 90%
O=C(NCCCN1CCOCC1)c1ccc(Nc2nccc(-c3cc4ccccc4s3)n2)cc1 | binding | competition with immobilised ligand | 1 µM | 100%
CN(C)c1ncc(F)c(-c2cnn3ncccc23)n1 | binding |  | 1 µM | 100%
COc1ncc2cc3ccccc3nc2c1C#N | cell-free assay | competition with immobilised ligand | 5 µM | 91%
O=C(NCCCC1CCCCC1)c1ccc(CNC(=O)c2cnn(-c3ccccc3)c2C(F)(F)F)cc1 | cell-free assay | competition with immobilised ligand | 0.1 µM | 81%
COc1ccnn2ncc(-c3ccnc(N(C)C)n3)c12 | binding |  | 1 µM | 93%
O=C(NCCCN1CCOCC1)c1ccc(Nc2ncc(Cl)c(-c3ccc(Cl)s3)n2)cc1 | binding | competition with immobilised ligand | 1 µM | 67%
Cc1cnn2ncc(-c3ccnc(N(C)C)n3)c2c1 | binding |  | 1 µM | 100%
FC(F)(F)Oc1cccc(-c2cnc3ccc(-c4ccncc4)nn23)c1 | cell-free assay | competition with immobilised ligand | 5 µM | 49%
CC(=O)N1CCC(c2ccc(C(=O)NC(=N)N)cc2C(F)(F)F)CC1 | cell-free assay | competition with immobilised ligand | 1 µM | 100%
CNC(=O)[C@@H]1CC[C@@H](n2c(-c3ccc4cnccc4c3)nc3ccc(C(=O)NCc4cccc(C(N)=O)c4)cc32)C1 | binding | competition with immobilised ligand | 1 µM | 100%
c1cncc(-c2cccc(Nc3nccc(NC4CCCCC4)n3)c2)c1 | binding | competition with immobilised ligand | 10 µM | 26%
O=C(NS(=O)(=O)c1ccc(NCC2CCOCC2)c([N+](=O)[O-])c1)c1ccc(N2CCN(Cc3ccc(C(F)(F)F)cc3-c3ccc(Cl)cc3)CC2)cc1Oc1cnc2[nH]ccc2c1 | cell-free assay | competition with immobilised ligand | 1 µM | 95%
c1cnn2ncc(-c3ccnc(N4CCC45COC5)n3)c2c1 | binding |  | 1 µM | 77%
CS(=O)(=O)NCC[C@H](NC(=O)c1cncc2c1cnn2-c1ccc(F)cc1)c1ccnc(S(C)(=O)=O)c1 | cell-free assay | competition with immobilised ligand | 1 µM | 86%
F[C@@H]1CCN(c2nccc(-c3cnn4ncccc34)n2)C1 | binding |  | 1 µM | 76%
Cc1nccc(COC(=O)N2C[C@@H]3[C@@H](CNC(=O)c4ccc5[nH]nnc5c4)[C@@H]3C2)n1 | cell-free assay | competition with immobilised ligand | 1 µM | 99%
O=C(c1ccc(Nc2ncc(Cl)c(-c3cc4ccccc4s3)n2)cc1)N1CCC(N2CCCC2)CC1 | binding | competition with immobilised ligand | 1 µM | 34%
